Test results as given in ChEMBL document CHEMBL1130346, “A new rational hypothesis for the pharmacophore of the active metabolite of leflunomide, a potent immunosuppressive drug” (J Med Chem, 1997).

Key:
[1] = In vitro inhibition of lymphocyte activated CD2 antigens induced by monoclonal antibody; type: functional, Homo sapiens
Method in brief: (§1)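 Human PBMC from healthy donors, separated on Ficoll-Hypaque, at 10⁶ cells/mL in RPMI 1640 with 10% FBS. Cells were incubated with test compounds and stimulated with an optimal concentration of anti-CD3 mAb OKT3 for 24 h at 37 °C in 5% CO₂. CD2, CD25 and CD71 were read by immunofluorescence staining and flow cytometry. IC50 values came from at least two experiments, which differed by less than 10%.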

Mus musculus [2] = species: Mus musculus; experiment: The compound was tested for in vitro mixed lymphocyte reaction.; type: functional, organism-based
Method in brief: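 Bidirectional murine MLR using BALB/c and DBA/2 splenocytes isolated on Ficoll-Hypaque. 5×10⁴ cells of each strain were cocultured in triplicate for 96 h with serial dilutions of compound (20 mM DMSO stock), with DMSO-matched controls. Medium was RPMI 1640 with 5% FBS. [³H]thymidine (1 µCi) was added for the last 18 h. IC50 is 50% inhibition of proliferation versus untreated cultures; at least three experiments.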

[3] = In vitro inhibition of lymphocyte activated CD25 antigens induced by monoclonal antibody; type: functional, Homo sapiens; method in brief: as §1
[4] = In vitro inhibition of lymphocyte activated CD71 antigens induced by monoclonal antibody; type: functional, Homo sapiens; method in brief: as §1
Mus musculus [5] = experiment: Inhibition of paw edema formation in mouse after an ip dose of 10 mg/kg; Thickness of paw = 2.38+/-0.07 mm; type: functional; conditions: route intraperitoneal
Mus musculus [6] = species: Mus musculus; experiment: animal or person; conditions: ip, read-out: Inhibition
Mus musculus [7] = species: Mus musculus; experiment: animal or person; conditions: ip, read-out: Inhibition; remark: listed apart in the source
[8] = In vitro inhibition of expression of lymphocyte activated CD71 antigens induced by monoclonal antibody; type: functional; conditions: Homo sapiens; method in brief: as §1
[9] = In vitro inhibition of expression of lymphocyte activated CD25 antigens induced by monoclonal antibody; type: functional; conditions: Homo sapiens; method in brief: as §1
Mus musculus [10] = experiment: Inhibition of paw edema formation in mouse after an peroral dose of 10 mg/kg; Thickness of paw =2.45+/-0.14 mm; type: functional; conditions: route oral
[11] = In vitro inhibition of expression of lymphocyte activated CD2 antigens induced by monoclonal antibody; type: functional; conditions: Homo sapiens; method in brief: as §1

Compound	IC50 [1] [µM]	IC50 (Mus musculus [2]) [µM]	IC50 [3] [µM]	IC50 [4] [µM]	inhibition in vivo at 10 mg/kg (Mus musculus [5]) [%]	inhibition in vivo at 5 mg/kg (Mus musculus [6]) [%]	inhibition in vivo at 50 mg/kg (Mus musculus [7]) [%]	IC50 [8] [µM]	IC50 [9] [µM]	inhibition in vivo at 10 mg/kg (Mus musculus [10]) [%]	IC50 [11] [µM]
CCO/C(O)=C(/C(C)=O)C(=O)Nc1ccc(C(F)(F)F)cc1	90.8	71.6	96.4	78.1							
O=C1CCCC(O)=C1C(=O)Nc1ccc(C(F)(F)F)cc1	2.9	1.25	2.9	11							
O=C1COC(O)=C1C(=O)Nc1ccc(C(F)(F)F)cc1	95.4	45.9	> 100	> 100							
CC(O)=C(C(=O)Nc1ccc(C(F)(F)F)cc1)C(=O)Nc1ccc(C(F)(F)F)cc1	15.3	11.9	18.4	18.8							
O=C(Nc1ccc(C(F)(F)F)cc1)c1ccccc1O	3	1.65	2.4	4.4	43						
O=C1CCC(O)=C1C(=O)Nc1ccc(C(F)(F)F)cc1	13.8	3.4	14.8	66.5							
C/C=C/C[C@@H](C)[C@@H](O)[C@H]1C(=O)N[C@@H](CC)C(=O)N(C)CC(=O)N(C)[C@@H](CC(C)C)C(=O)N[C@@H](C(C)C)C(=O)N(C)[C@@H](CC(C)C)C(=O)N[C@@H](C)C(=O)N[C@H](C)C(=O)N(C)[C@@H](CC(C)C)C(=O)N(C)[C@@H](CC(C)C)C(=O)N(C)[C@@H](C(C)C)C(=O)N1C [CYCLOSPORINE]						48	83				
Cc1oncc1C(=O)Nc1ccc(C(F)(F)F)cc1 [LEFLUNOMIDE]		9.6						> 100	130	45	126
C/C(O)=C(\C#N)C(=O)Nc1ccc(C(F)(F)F)cc1 [TERIFLUNOMIDE]	50.9	41.3	89.9	74.6							
